# Results published in ChEMBL document CHEMBL1799934, “Irreversible Nek2 kinase inhibitors with cellular activity” (J Med Chem, 2011).
# Residue numbers refer to the chain shown, from its start. The source made the active and inactive calls. The rule behind the calls is not given here.
# How the values were obtained:
# [1] = biological target: T1, Serine/threonine-protein kinase Nek2 (Homo sapiens, UniProt P51955); test: Inhibition of human Nek2 in using [gamma-32P] ATP
# T1 sequence (P51955 whole entry): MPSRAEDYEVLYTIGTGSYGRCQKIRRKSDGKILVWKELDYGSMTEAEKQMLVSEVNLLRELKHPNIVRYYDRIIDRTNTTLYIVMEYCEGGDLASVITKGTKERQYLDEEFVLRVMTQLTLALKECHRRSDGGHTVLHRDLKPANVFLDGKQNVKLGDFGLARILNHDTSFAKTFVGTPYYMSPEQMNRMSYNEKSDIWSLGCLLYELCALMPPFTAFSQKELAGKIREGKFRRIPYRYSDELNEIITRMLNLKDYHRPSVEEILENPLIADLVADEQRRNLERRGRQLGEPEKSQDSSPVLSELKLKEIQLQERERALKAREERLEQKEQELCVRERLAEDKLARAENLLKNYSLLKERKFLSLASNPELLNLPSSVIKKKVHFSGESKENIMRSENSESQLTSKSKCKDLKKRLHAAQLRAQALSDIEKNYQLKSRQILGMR
# [2] = biological target: Cyclin-dependent kinase 1/cyclin B1 (Homo sapiens, UniProt P06493); test: Inhibition of human Cdk1/cyclinB using histone H1 as a substrate and [gamma-32P]ATP; assay type: protein-complex assay
# Chain of Cyclin-dependent kinase 1/cyclin B1 (P06493 whole entry): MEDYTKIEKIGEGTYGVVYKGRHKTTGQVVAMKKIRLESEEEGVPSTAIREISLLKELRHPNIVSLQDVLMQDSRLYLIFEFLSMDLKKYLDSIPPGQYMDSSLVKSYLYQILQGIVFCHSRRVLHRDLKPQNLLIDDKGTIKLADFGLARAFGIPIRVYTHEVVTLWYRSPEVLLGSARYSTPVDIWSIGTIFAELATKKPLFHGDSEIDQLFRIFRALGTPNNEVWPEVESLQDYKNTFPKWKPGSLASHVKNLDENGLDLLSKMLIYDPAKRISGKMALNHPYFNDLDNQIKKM
# Chain of Cyclin-dependent kinase 1/cyclin B1 (P14635 whole entry, further chain): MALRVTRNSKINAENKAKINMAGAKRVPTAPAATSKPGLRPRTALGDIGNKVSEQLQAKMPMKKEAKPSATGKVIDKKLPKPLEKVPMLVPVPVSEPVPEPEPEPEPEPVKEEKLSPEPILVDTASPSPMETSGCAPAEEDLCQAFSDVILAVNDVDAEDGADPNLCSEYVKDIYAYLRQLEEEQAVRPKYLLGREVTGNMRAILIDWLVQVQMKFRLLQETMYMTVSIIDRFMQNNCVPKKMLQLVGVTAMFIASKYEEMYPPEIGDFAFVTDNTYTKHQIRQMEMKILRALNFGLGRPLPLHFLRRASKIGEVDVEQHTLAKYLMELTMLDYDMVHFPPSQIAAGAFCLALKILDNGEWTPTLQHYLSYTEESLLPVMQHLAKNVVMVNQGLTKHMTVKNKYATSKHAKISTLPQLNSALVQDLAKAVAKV
# A549 [3] = test: Antimitotic activity in monastrol-arrested human A549 cells assessed as cells that exit mitosis arrest at 5 uM after 45 mins by immunofluorescence microscopic analysis; assay type: functional
# Homo sapiens = organism: Homo sapiens; test: Ratio of IC50 for human Nek2 to IC50 for human Cdk1/cyclinB
# Procedure, shortened: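 Nek2 (WT kinase domain, 15 nM) pre-incubated with inhibitor for 30 min at room temperature in HEPES pH 7.5, MgCl2, EDTA, BSA with 100 μM ATP and 3% DMSO. β-casein and [γ-32P]ATP were then added for a 30-min reaction. Cdk1/cyclin B (2 nM) was run the same way but with 38 μM ATP and histone H1 as substrate. Phosphorylation was read from nitrocellulose spots. IC50s are means of three determinations.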
# A549 [4] = test: Induction of deffect in bipolar spindle assembly in human A549 cells at 5 uM after 30 mins in presence of Cdk1 inhibitor 19; assay type: functional, cell-based
# Procedure, shortened: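 A549 cells on poly-lysine coverslips grown 24 h, held in late G2 with 5 μM 19 for 20 h, then given 5 μM test compound plus 5 μM 19 for 30 min. Washed twice into compound-free media, then 10 μM MG132 for 1 h. Fixed and immunostained for spindles and chromosomes. Bipolar spindles quantified in >160 cells/condition, mean ± SD of 3 experiments.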
# A549 [5] = test: Effect on chromosome congression in human A549 cells at 5 uM after 30 mins in presence of Cdk1 inhibitor 19; assay type: functional, cell-based
# A549 [6] = test: Reduction in total number of mitotic cells in human A549 cells at 5 uM after 30 mins in presence of Cdk1 inhibitor 19; assay type: functional, cell-based
# [7] = biological target: T2, Serine/threonine-protein kinase Nek2 (Homo sapiens) (UniProt P51955); test: Inhibition of human Nek2 at 5 uM using [gamma-32P] ATP
# T2 sequence (whole entry): T1 sequence (P51955 whole entry)
# [8] = biological target: Serine/threonine-protein kinase Nek2 (Homo sapiens, UniProt P51955, C22V); test: Inhibition of human Nek2 C22V mutant using [gamma-32P] ATP
# Chain of Serine/threonine-protein kinase Nek2 (Homo sapiens, UniProt P51955, C22V) (P51955 whole entry C22V, the tested form may be a part): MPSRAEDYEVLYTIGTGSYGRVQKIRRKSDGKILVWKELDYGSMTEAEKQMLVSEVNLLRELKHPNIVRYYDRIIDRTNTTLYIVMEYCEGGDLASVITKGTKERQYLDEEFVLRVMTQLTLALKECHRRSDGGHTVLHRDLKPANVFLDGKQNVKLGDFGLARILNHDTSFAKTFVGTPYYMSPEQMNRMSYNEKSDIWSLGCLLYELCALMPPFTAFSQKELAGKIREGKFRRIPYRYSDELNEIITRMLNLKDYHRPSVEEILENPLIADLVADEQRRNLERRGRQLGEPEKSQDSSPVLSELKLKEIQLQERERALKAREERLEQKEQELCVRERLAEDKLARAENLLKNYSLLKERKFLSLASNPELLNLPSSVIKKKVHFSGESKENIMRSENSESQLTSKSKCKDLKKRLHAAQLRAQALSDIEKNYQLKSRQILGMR
# [9] = biological target: T2, Serine/threonine-protein kinase Nek2 (Homo sapiens); test: Induction of alkylation at Cys22 position of wild type human Nek2 kinase domain amino acid 1-271 at 500 nM by electrospray mass spectrometric analysis
# Procedure, shortened: (§1)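 WT or C22V Nek2 kinase domain (50 nM) incubated with 500 nM inhibitor in PBS pH 7.4, 5% DMSO, 5 h at room temperature. Acidified to pH 3 with HCl, then LC-MS on a C18 protein column with acetonitrile/formic acid gradient and ESI detection. Spectra deconvoluted to single masses of protein and adducts.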
# [10] = test system: T3, Serine/threonine-protein kinase Nek2 (Homo sapiens), P51955 [C22V]; test: Induction of alkylation at Cys22 position of human Nek2 C22V mutant kinase domain amino acid 1-271 at 500 nM by electrospray mass spectrometric analysis; procedure, shortened: as §1
# T3 sequence (whole entry): T1 sequence (P51955 whole entry) with C22V
Compound,IC50 [1],IC50 [2],Activity (A549 [3]),other results
Cc1nc[nH]c1/C=C1\C(=O)Nc2ccc(C(=O)CCl)cc21,20 nM,< 1 nM,100%,–
O=C1Nc2ccc(C(=O)CCl)cc2/C1=C/c1cnc[nH]1,60 nM,< 1 nM,92%,–
CCc1nc(C)c(/C=C2\C(=O)N(C)c3ccc(C(=O)CCl)cc32)[nH]1.Cl,–,–,0.9%,–
CCc1nc(C)c(/C=C2\C(=O)Nc3ccc(C(=O)CCl)cc32)[nH]1,130 nM,2500 nM,50%,–
CCc1nc(C)c(/C=C2\C(=O)Nc3ccc(C(C)=O)cc32)[nH]1,> 20000 nM,3600 nM,27%,–
CC#CC(=O)Nc1ccc2c(c1)/C(=C/c1[nH]c(CC)nc1C)C(=O)N2,–,> 20000 nM,33%,–
C#CC(=O)Nc1ccc2c(c1)/C(=C/c1[nH]c(CC)nc1C)C(=O)N2C,> 20000 nM,> 20000 nM,0%,–
C#CC(=O)Nc1ccc2c(c1)/C(=C/c1[nH]cnc1C)C(=O)N2,390 nM,< 1 nM,99%,Ratio IC50 (Homo sapiens): 400
C#CC(=O)Nc1ccc2c(c1)/C(=C/c1[nH]c(CC)nc1C)C(=O)N2,–,> 20000 nM,–,Activity (A549 [4]): inactive; Activity (A549 [5]): inactive; Activity (A549 [6]): inactive
O=C1Nc2ccc(C(=O)CCl)cc2/C1=C/c1ccc[nH]1,< 6 nM,10 nM,98%,inhibition [7]: 80%; IC50 [8]: 14000 nM; Activity [9]: Active; Activity [10]: inactive
C=CC(=O)Nc1ccc2c(c1)/C(=C/c1ccc[nH]1)C(=O)N2,–,–,–,inhibition [7]: inactive
C#CC(=O)Nc1ccc2c(c1)/C(=C/c1ccc[nH]1)C(=O)N2,920 nM,90 nM,78%,inhibition [7]: 80%; IC50 [8]: 20000 nM; Activity [9]: Active; Activity [10]: inactive
C#CC(=O)Nc1ccc2c(c1)/C(=C/c1cnc[nH]1)C(=O)N2,620 nM,< 1 nM,80%,–
